Calls of active or inactive are those of the source. No cut-off for these calls is given here.
Key:
Aorta [1] = assay: Vasorelaxant activity in Wistar rat endothelium-removed thoracic aortic rings assessed as reduction of KCl-induced vasoconstriction at 0.001 uM to 10 uM treated after KCl-challenge relative to control; assay type: functional
Method in brief: (§1)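 Thoracic aortic rings from male Wistar rats (250-350 g), endothelium removed by rubbing; removal confirmed as <10% relaxation to ACh 10 µM in KCl 30 mM-contracted rings. Rings contracted with KCl 30 mM; at plateau, 3-fold increasing compound concentrations (1 nM-10 µM) added. Isometric tension recorded. Emax given as % of KCl tone; pIC50 as -log molar concentration halving that tone. 6-10 experiments; also run with ODQ 1 µM.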

[2] = molecular target: T1, Prostaglandin G/H synthase 1 (Mus musculus, UniProt P22437); assay: Inhibition of arachidonic acid-induced COX1 activity in mouse J774 cells assessed as decrease in PGE2 levels incubated for 15 mins prior to arachidonic acid-challenge measured after 30 mins by RIA; assay type: cell-based
T1 sequence (P22437 whole entry): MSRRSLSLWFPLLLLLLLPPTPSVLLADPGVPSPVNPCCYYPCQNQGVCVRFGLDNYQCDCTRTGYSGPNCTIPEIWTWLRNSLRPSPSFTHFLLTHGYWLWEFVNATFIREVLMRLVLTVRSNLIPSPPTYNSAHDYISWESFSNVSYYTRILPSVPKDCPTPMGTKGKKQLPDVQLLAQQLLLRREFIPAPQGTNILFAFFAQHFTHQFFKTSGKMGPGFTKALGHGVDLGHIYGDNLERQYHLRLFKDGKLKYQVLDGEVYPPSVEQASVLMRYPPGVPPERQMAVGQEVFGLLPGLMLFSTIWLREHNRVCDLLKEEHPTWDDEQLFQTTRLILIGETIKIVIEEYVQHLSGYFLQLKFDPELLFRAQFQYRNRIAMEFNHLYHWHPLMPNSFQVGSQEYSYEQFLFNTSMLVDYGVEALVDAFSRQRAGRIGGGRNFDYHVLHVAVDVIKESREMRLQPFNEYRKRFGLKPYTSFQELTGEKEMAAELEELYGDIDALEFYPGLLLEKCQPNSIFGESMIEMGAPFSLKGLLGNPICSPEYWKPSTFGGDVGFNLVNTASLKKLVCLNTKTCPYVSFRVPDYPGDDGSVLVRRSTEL
Method in brief: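 Cells were in DMEM with 10% FBS and adhered for 2 h at 37 °C. They were pretreated with compound (10 µM; 0.1-1 µM where inhibition exceeded 50%) for 15 min, then given 15 µM arachidonic acid for 30 min at 37 °C. Supernatant PGE2 was measured by RIA. Triplicate wells were used and the mean of three experiments reported. IC50 came from a variable-slope sigmoidal fit.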

J774 = assay: Selectivity index, ratio of IC50 for COX1 in mouse J774 cells […]; assay type: cell-based
Rattus norvegicus [3] = assay: Antiinflammatory activity in Sprague-Dawley/Wistar rat assessed as decrease in carrageenan-induced hyperalgesia at 20 mg/kg, po administered 4 hrs after carrageenan-challenge measured after 120 mins (reference value: 31.4 +/- 3.7 g); assay type: functional
Mus musculus = assay: Antinociceptive activity in po dosed Swiss albino mouse assessed as reduction in number of acetic acid-induced writhing counted 5 mins after acetic acid challenge counted for 10 mins; assay type: functional; settings: read-out: MED
Method in brief: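 Male Swiss albino mice (23-25 g) dosed orally, then given 0.6% acetic acid (10 mL/kg) ip. Stretching movements counted for 10 min, starting 5 min after the acetic acid. Control group received CMC. At least 7 mice/group; mean ± SEM, ANOVA with Fisher's PLSD.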

Rattus norvegicus [4] = assay: Antiinflammatory activity in Sprague-Dawley/Wistar rat assessed as decrease in carrageenan-induced paw edema at 40 mg/kg, po administered 3 hrs 30 mins after carrageenan-challenge measured after 60 mins (reference value: 2.48 +/- 0.06 mL); assay type: functional
Rattus norvegicus [5] = assay: Antiinflammatory activity in Sprague-Dawley/Wistar rat assessed as decrease in carrageenan-induced hyperalgesia at 40 mg/kg, po administered 4 hrs after carrageenan-challenge measured after 30 mins (reference value: 34.8 +/- 3.0 g); assay type: functional
Aorta [6] = assay: Vasorelaxant activity in Wistar rat endothelium-removed thoracic aortic rings assessed as reduction of KCl-induced vasoconstriction treated after KCl-challenge; assay type: functional, tissue-based; method in brief: as §1
Aorta [7] = assay: Vasorelaxant activity in Wistar rat endothelium-removed thoracic aortic rings assessed as reduction of KCl-induced vasoconstriction at 0.001 uM to 10 uM treated after KCl-challenge in presence of guanylate cyclase inhibitor 1H-[1,2,4]-oxadiazolo[4,3-a]quinoxalin-1-one; assay type: functional, tissue-based
Method in brief: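 Endothelium-denuded aortic rings from male Wistar rats (250-350 g) were preincubated with ODQ 1 µM. Rings were contracted with KCl 30 mM, then given 3-fold increasing concentrations from 1 nM to 10 µM. Emax is the % relaxation of KCl tone. pIC50 was calculated when efficacy reached 50%, from 6-10 experiments.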

Rattus norvegicus [8] = assay: Antiinflammatory activity in Sprague-Dawley/Wistar rat assessed as decrease in carrageenan-induced hyperalgesia at 40 mg/kg, po administered 4 hrs after carrageenan-challenge measured after 60 mins (reference value: 33.9 +/- 3.7 g); assay type: functional
Rattus norvegicus [9] = assay: Antiinflammatory activity in Sprague-Dawley/Wistar rat assessed as decrease in carrageenan-induced paw edema at 20 mg/kg, po administered 3 hrs 30 mins after carrageenan-challenge measured after 60 mins (reference value: 2.48 +/- 0.06 mL); assay type: functional
Rattus norvegicus [10] = assay: Antiinflammatory activity in Sprague-Dawley/Wistar rat assessed as decrease in carrageenan-induced hyperalgesia at 20 mg/kg, po administered 4 hrs after carrageenan-challenge measured after 30 mins (reference value: 34.8 +/- 3.0 g); assay type: functional
[11] = molecular target: T2, Prostaglandin G/H synthase 2 (Mus musculus, UniProt Q05769); assay: Inhibition of Escherichia coli lipopolysaccharide-induced COX2 activity in mouse J774 cells assessed as decrease in PGE2 levels after 24 hrs by RIA; assay type: cell-based
T2 sequence (Q05769 whole entry): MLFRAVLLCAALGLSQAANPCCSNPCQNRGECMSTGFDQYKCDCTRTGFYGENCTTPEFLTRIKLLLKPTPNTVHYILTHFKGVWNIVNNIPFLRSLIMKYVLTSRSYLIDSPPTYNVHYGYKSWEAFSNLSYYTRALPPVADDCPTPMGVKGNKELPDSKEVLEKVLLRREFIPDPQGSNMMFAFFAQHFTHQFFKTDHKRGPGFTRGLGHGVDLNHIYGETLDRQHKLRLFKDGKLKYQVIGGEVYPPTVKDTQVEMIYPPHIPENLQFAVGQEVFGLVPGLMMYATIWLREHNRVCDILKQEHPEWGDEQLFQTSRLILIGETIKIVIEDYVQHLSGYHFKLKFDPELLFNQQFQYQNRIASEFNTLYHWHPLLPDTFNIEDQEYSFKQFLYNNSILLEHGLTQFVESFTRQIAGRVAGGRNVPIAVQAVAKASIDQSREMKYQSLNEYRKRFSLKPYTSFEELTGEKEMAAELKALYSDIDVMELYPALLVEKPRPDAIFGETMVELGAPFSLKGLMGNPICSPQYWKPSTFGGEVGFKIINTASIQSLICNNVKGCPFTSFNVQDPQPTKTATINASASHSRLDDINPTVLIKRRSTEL
Method in brief: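 Adhered cells in DMEM/10% FBS were stimulated with E. coli LPS 10 µg/mL for 24 h with compound present at 0.01-10 µM. Supernatant PGE2 was measured by RIA. IC50 came from a variable-slope sigmoidal fit.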

Rattus norvegicus [12] = assay: Antiinflammatory activity in Sprague-Dawley/Wistar rat assessed as decrease in carrageenan-induced hyperalgesia at 20 mg/kg, po administered 4 hrs after carrageenan-challenge measured after 60 mins (reference value: 33.9 +/- 3.7 g); assay type: functional
Rattus norvegicus [13] = assay: Antiinflammatory activity in Sprague-Dawley/Wistar rat assessed as decrease in carrageenan-induced hyperalgesia at 40 mg/kg, po administered 4 hrs after carrageenan-challenge measured after 120 mins (reference value: 31.4 +/- 3.7 g); assay type: functional

In the case of `O=[N+]([O-])OCC(CO[N+](=O)[O-])O[N+](=O)[O-]` [NITROGLYCERIN], the Emax (Aorta [1]) is reported as 93%.

In the case of `Cc1c(CCOCCCO)cc(-c2ccc(S(C)(=O)=O)cc2)n1-c1ccc(F)cc1`, the Emax (Aorta [1]) is reported as “inactive”, the IC50 [2] is reported as over 10 µM and the Ratio IC50 (J774) is reported as over 10.6.

Work on `Cc1c(CCOCCO[N+](=O)[O-])cc(-c2ccc(S(C)(=O)=O)cc2)n1-c1cccc(F)c1` yielded an Activity (Rattus norvegicus [3]) of 35.2 g, a minimal effective dose (Mus musculus) of 40 mg/kg and an Activity (Rattus norvegicus [4]) of 2.08 mL. For the same compound, the Activity (Rattus norvegicus [5]) was 47.3 g, the IC50 (Aorta [6]) was 4.79 µM and the pIC50 (Aorta [6]) was “Dose-dependent effect”. The Activity (Aorta [7]) was “inactive”, the Activity (Rattus norvegicus [8]) was 41 g and the Activity (Rattus norvegicus [9]) was 2.16 mL. For the same compound, the Activity (Rattus norvegicus [10]) was 43.9 g, the IC50 [11] was 0.027 µM and the IC50 [2] was over 10 µM. It also gave a Ratio IC50 (J774) of over 357, an Activity (Rattus norvegicus [12]) of 40.7 g and an Activity (Rattus norvegicus [13]) of 34.3 g.

For `Cc1c(CCOCCCO[N+](=O)[O-])cc(-c2ccc(S(C)(=O)=O)cc2)n1-c1cccc(F)c1`, the IC50 [11] was 0.023 µM, the Emax (Aorta [1]) was “inactive” and the IC50 [2] was 2.9 µM. The Ratio IC50 (J774) was 126.

In the case of `Cc1c(CCOCCCO[N+](=O)[O-])cc(-c2ccc(S(C)(=O)=O)cc2)n1-c1ccc(F)cc1`, the Emax (Aorta [1]) is reported as “inactive”, the IC50 [2] is reported as over 10 µM and the Ratio IC50 (J774) is reported as over 52.6.

With `Cc1c(CCOCCO[N+](=O)[O-])cc(-c2ccc(S(C)(=O)=O)cc2)n1-c1ccccc1` the Activity (Rattus norvegicus [3]) was 48.7 g, the minimal effective dose (Mus musculus) was 10 mg/kg and the Activity (Aorta [6]) was “Dose-dependent effect”. For the same compound, the IC50 (Aorta [6]) was 6.03 µM, the Activity (Aorta [7]) was “inactive” and the Activity (Rattus norvegicus [9]) was 1.45 mL. The Activity (Rattus norvegicus [10]) was 54.2 g, the IC50 [2] was over 10 µM and the Ratio IC50 (J774) was over 588. For the same compound, the Activity (Rattus norvegicus [12]) was 55.3 g.

In the case of `Cc1c(CCOCCCO[N+](=O)[O-])cc(-c2ccc(S(C)(=O)=O)cc2)n1-c1ccccc1`, the Activity (Rattus norvegicus [3]) is reported as 45.6 g, the minimal effective dose (Mus musculus) is reported as 20 mg/kg and the IC50 (Aorta [6]) is reported as at least 10 µM. The pIC50 (Aorta [6]) was “Dose-dependent effect”, the Activity (Aorta [7]) was “inactive” and the Activity (Rattus norvegicus [9]) was 1.8 mL. The Activity (Rattus norvegicus [10]) was 53.7 g, the Emax (Aorta [1]) was 48% and the IC50 [2] was over 10 µM. For the same compound, the Ratio IC50 (J774) was over 667 and the Activity (Rattus norvegicus [12]) was 51.6 g.

With `Cc1c(CCOCCO)cc(-c2ccc(S(C)(=O)=O)cc2)n1-c1cccc(F)c1` the Activity (Rattus norvegicus [3]) was 37.2 g, the minimal effective dose (Mus musculus) was 20 mg/kg and the Activity (Rattus norvegicus [4]) was 2.12 mL. The Activity (Rattus norvegicus [5]) was 51.4 g, the Activity (Rattus norvegicus [8]) was 45.3 g and the Activity (Rattus norvegicus [9]) was 2.46 mL. For the same compound, the Activity (Rattus norvegicus [10]) was 46.9 g, the Emax (Aorta [1]) was “inactive” and the IC50 [2] was over 10 µM. It also gave a Ratio IC50 (J774) of over 217, an Activity (Rattus norvegicus [12]) of 48.6 g and an Activity (Rattus norvegicus [13]) of 39.5 g.

In the case of `Cc1c(CCOCCO)cc(-c2ccc(S(C)(=O)=O)cc2)n1-c1ccccc1`, the Activity (Rattus norvegicus [3]) is reported as 37.8 g, the minimal effective dose (Mus musculus) is reported as 10 mg/kg and the Activity (Rattus norvegicus [9]) is reported as 1.34 mL. For the same compound, the Activity (Rattus norvegicus [10]) was 56.6 g, the Emax (Aorta [1]) was “inactive” and the IC50 [2] was over 10 µM. The Activity (Rattus norvegicus [12]) was 49.2 g.

`Cc1c(CCOCCO)cc(-c2ccc(S(C)(=O)=O)cc2)n1-c1ccc(F)c(F)c1` gave an Activity (Rattus norvegicus [3]) of 41.4 g, a minimal effective dose (Mus musculus) of 20 mg/kg and an Activity (Rattus norvegicus [4]) of 1.96 mL. It also gave an Activity (Rattus norvegicus [5]) of 53.2 g, an Activity (Rattus norvegicus [8]) of 55.2 g and an Activity (Rattus norvegicus [9]) of 2.16 mL. For the same compound, the Activity (Rattus norvegicus [10]) was 43.6 g, the Emax (Aorta [1]) was “inactive” and the IC50 [2] was over 10 µM. The Ratio IC50 (J774) was over 23.8, the Activity (Rattus norvegicus [12]) was 46.7 g and the Activity (Rattus norvegicus [13]) was 49.3 g.

`Cc1c(CCOCCO[N+](=O)[O-])cc(-c2ccc(S(C)(=O)=O)cc2)n1-c1ccc(F)c(F)c1` gave an Activity (Rattus norvegicus [3]) of 38.8 g, a minimal effective dose (Mus musculus) of 20 mg/kg and an Activity (Rattus norvegicus [4]) of 2.1 mL. The Activity (Rattus norvegicus [5]) was 49.5 g, the IC50 (Aorta [6]) was at least 10 µM and the pIC50 (Aorta [6]) was “Dose-dependent effect”. For the same compound, the Activity (Aorta [7]) was “inactive”, the Activity (Rattus norvegicus [8]) was 42.5 g and the Activity (Rattus norvegicus [9]) was 2.19 mL. It also gave an Activity (Rattus norvegicus [10]) of 44.6 g, an IC50 [2] of over 10 µM and a Ratio IC50 (J774) of over 10.9. The Activity (Rattus norvegicus [12]) was 46.9 g and the Activity (Rattus norvegicus [13]) was 35.3 g.

`Cc1c(CCOCCCO)cc(-c2ccc(S(C)(=O)=O)cc2)n1-c1ccccc1` showed an Activity (Rattus norvegicus [3]) of 46.6 g, a minimal effective dose (Mus musculus) of 20 mg/kg and an Activity (Rattus norvegicus [9]) of 1.86 mL. For the same compound, the Activity (Rattus norvegicus [10]) was 52.9 g, the IC50 [11] was 8.99 µM and the Emax (Aorta [1]) was “inactive”. The IC50 [2] was over 10 µM, the Ratio IC50 (J774) was over 1.11 and the Activity (Rattus norvegicus [12]) was 50.3 g.

`Cc1c(CCOCCCO)cc(-c2ccc(S(C)(=O)=O)cc2)n1-c1cccc(F)c1` was tested, and the IC50 [11] was 0.24 µM, the Emax (Aorta [1]) was “inactive” and the IC50 [2] was 3.7 µM. It also gave a Ratio IC50 (J774) of 15.4.
